Source: ChEMBL document CHEMBL3046408, “Disease control effect of strevertenes produced by Streptomyces psammoticus against tomato fusarium wilt” (J Agric Food Chem, 2011)
Values after ≈ are worked out from the molar mass of the structure shown. Active and inactive are the calls of the source. No cut-off for these calls is given here.

What was measured:
[1] = test system: Colletotrichum orbiculare; assay: Antifungal activity against Colletotrichum orbiculare assessed as complete growth inhibition after 1 to 3 days by CLSI M38-A method; type: functional
Summary of the method: (§1)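 Broth microdilution in 96-well plates following CLSI M38-A. Conidial suspensions were dispensed to a final (0.5-5) × 10^4 spores/mL, with compound at final 0.125 to 64 μg/mL. Plates were incubated at 28 °C for 1-3 days. MIC was read visually as the lowest concentration giving complete growth inhibition.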

[2] = test system: Fusarium oxysporum f. sp. lycopersici; assay: Antifungal activity against Fusarium oxysporum f.sp. lycopersici assessed as complete growth inhibition after 1 to 3 days by CLSI M38-A method; type: functional; summary of the method: as §1
Aspergillus oryzae = assay: Antifungal activity against Aspergillus oryzae assessed as complete growth inhibition after 1 to 3 days by CLSI M38-A method; type: functional; summary of the method: as §1
Sclerotinia sclerotiorum = assay: Antifungal activity against Sclerotinia sclerotiorum assessed as complete growth inhibition after 1 to 3 days by CLSI M38-A method; type: functional
Summary of the method: (§2)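 CLSI M38-A microdilution in 96-well plates, inoculated with mycelial-fragment suspensions at a final (0.5-5) × 10^4 fragments/mL. Compound was added at final concentrations from 0.125 to 64 μg/mL. After 1-3 days at 28 °C, MIC was scored by eye as the lowest concentration completely inhibiting growth.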

Alternaria mali = assay: Antifungal activity against Alternaria mali assessed as complete growth inhibition after 1 to 3 days by CLSI M38-A method; type: functional; summary of the method: as §1
[3] = test system: Colletotrichum gloeosporioides; assay: Antifungal activity against Colletotrichum gloeosporioides assessed as complete growth inhibition after 1 to 3 days by CLSI M38-A method; type: functional; summary of the method: as §1
Ilyonectria destructans = assay: Antifungal activity against Ilyonectria radicicola assessed as complete growth inhibition after 1 to 3 days by CLSI M38-A method; type: functional; summary of the method: as §1
Solanum lycopersicum = assay: Phytotoxicity in Solanum lycopersicum (tomato) plants upto 500 ug/mL; type: organism-based; details: in vivo
Alternaria brassicicola = assay: Antifungal activity against Alternaria brassicola assessed as complete growth inhibition after 1 to 3 days by CLSI M38-A method; type: functional; summary of the method: as §1
[4] = test system: Fusarium oxysporum f. sp. lycopersici; assay: Antifungal activity against Fusarium oxysporum f.sp. lycopersici JCM 12575 in tomato plants assessed as inhibition of Fusarium wilt disease severity at 1 ug/mL measured after 10 days of inoculation under green house condition; type: functional, organism-based
Summary of the method: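 Greenhouse assay. F. oxysporum f.sp. lycopersici JCM 12575 was grown in Czapek Dox broth at 28 °C for 14 days, and the inoculum was 2 × 10^6 conidia/mL. Wounded tomato seedling roots were dipped for 10 min, potted, and soil-drenched with 5 mL of compound (1, 10, 100, 500 μg/mL); controls received sterile water. Plants spent 24 h in a 28 °C dew chamber, then went to the greenhouse. Disease severity was scored 0-5 at 10 days post-inoculation.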

Cercospora canescens = assay: Antifungal activity against Cercospora canescens assessed as complete growth inhibition after 1 to 3 days by CLSI M38-A method; type: functional; summary of the method: as §1
Colletotrichum coccodes = assay: Antifungal activity against Colletotrichum cocodes assessed as complete growth inhibition after 1 to 3 days by CLSI M38-A method; type: functional; summary of the method: as §1
Diaporthe citri = assay: Antifungal activity against Diaporthe citri assessed as complete growth inhibition after 1 to 3 days by CLSI M38-A method; type: functional
Summary of the method: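 Broth microdilution following CLSI M38-A. Mycelial-fragment suspension of the fungus at a final (0.5-5) × 10^4 fragments/mL. Antibiotic added to final concentrations of 0.125 to 64 μg/mL. Incubated at 28 °C for 1-3 days. Wells read visually; MIC is the lowest concentration giving complete growth inhibition.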

Rhizoctonia solani = assay: Antifungal activity against Rhizoctonia solani assessed as complete growth inhibition after 1 to 3 days by CLSI M38-A method; type: functional; summary of the method: as §2
[5] = test system: Fusarium oxysporum f. sp. cucumerinum; assay: Antifungal activity against Fusarium oxysporum f.sp. cucumerinum assessed as complete growth inhibition after 1 to 3 days by CLSI M38-A method; type: functional; summary of the method: as §1

Compound	MIC [1] [µg/mL]	MIC [2] [µg/mL]	MIC (Aspergillus oryzae) [µg/mL]	MIC (Sclerotinia sclerotiorum) [µg/mL]	MIC (Alternaria mali) [µg/mL]	MIC [3] [µg/mL]	MIC (Ilyonectria destructans) [µg/mL]	Activity (Solanum lycopersicum)	MIC (Alternaria brassicicola) [µg/mL]	inhibition [4]	MIC (Cercospora canescens) [µg/mL]	MIC (Colletotrichum coccodes) [µg/mL]	MIC (Diaporthe citri) [µg/mL]	MIC (Rhizoctonia solani) [µg/mL]	MIC [5] [µg/mL]
C[C@H]1/C=C/C=C/C=C/C=C/C=C/[C@@H](O)[C@H](C(=O)O)[C@H](O)C[C@H](O)CCC[C@H](O)C[C@H](O)C[C@H](O)[C@@H](C)C(=O)O[C@@H]1C [STREVERTENE A]	8 (≈ 13.8 µM)	16 (≈ 27.6 µM)	16 (≈ 27.6 µM)	8 (≈ 13.8 µM)	16 (≈ 27.6 µM)	8 (≈ 13.8 µM)	16 (≈ 27.6 µM)	Non-toxic	> 64	Active	16 (≈ 27.6 µM)	8 (≈ 13.8 µM)	32 (≈ 55.1 µM)	> 64	16 (≈ 27.6 µM)
CC[C@H]1C(=O)O[C@H](C)[C@@H](C)/C=C/C=C/C=C/C=C/C=C/[C@@H](O)[C@H](C(=O)O)[C@H](O)C[C@H](O)CCC[C@H](O)C[C@H](O)C[C@@H]1O [STREVERTENE B]	4 (≈ 6.73 µM)	8 (≈ 13.5 µM)	10 (≈ 16.8 µM)	8 (≈ 13.5 µM)	16 (≈ 26.9 µM)	8 (≈ 13.5 µM)	16 (≈ 26.9 µM)	Non-toxic	> 64	Active	32 (≈ 53.8 µM)	8 (≈ 13.5 µM)	32 (≈ 53.8 µM)	> 64	8 (≈ 13.5 µM)
